Data from ChEMBL document CHEMBL5584277, “Identification of 5-Thiocyanatothiazol-2-amines Disrupting WDR5-MYC Protein-Protein Interactions” (ACS Med Chem Lett, 2024).

Key:
WDR5-MYC = WDR5-MYC (Homo sapiens, UniProt P61964); assay: Disruption of WDR5/5-FAM-labelled MYC (261 to 267 residues)(unknown origin) interaction incubated for 120 mins by FP assay; format: protein assay
How it was run: (§1)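 FP competition with reporter probe from MYC MbIIIb residues E261–V267 bound to WDR5, compound concentration varied, DMSO as negative control. Ki obtained by fitting FP signal change to a hyperbolic function. Unlabelled MYC peptide run as assay quality control.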

SUD4 = assay: Antiproliferative activity against human SU-DHL-4 cells incubated for 72 hrs by SRB assay; format: functional, cell-based; details: SU-DHL-4, 72 h
Ramos = assay: Antiproliferative activity against human Ramos cells incubated for 72 hrs by SRB assay; format: functional, cell-based
Raji = assay: Antiproliferative activity against human Raji cells incubated for 72 hrs by SRB assay; format: functional, cell-based
WDR5-MYC (Homo sapiens) [1] = biological target: T1, WDR5-MYC (Homo sapiens) (UniProt P61964+P01106); assay: Disruption of His-tagged recombinant WDR5 (unknown origin)/HEK293T cell lysate-derived C-MYC (unknown origin) protein-protein interaction assessed as dissociation of protein complex incubated for 120 mins by Co-IP assay
[2] = biological target: WD repeat-containing protein 5 (Homo sapiens) (UniProt P61964); assay: Binding affinity to WDR5 (unknown origin) assessed as decrease in melting temperature by DSF assay relative to control
How it was run: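 DSF with WDR5 protein, with DMSO as the reference group. The inflection-point temperature (Ti) of WDR5 was monitored after compound treatment, and the change is reported as ΔTi relative to DMSO.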

HL-60 = assay: Antiproliferative activity against human HL-60 cells incubated for 72 hrs by SRB assay; format: functional, cell-based; details: HL-60, 72 h
NCI-H1299 = assay: Antiproliferative activity against human NCI-H1299 cells incubated for 72 hrs by SRB assay; format: functional, cell-based; details: NCI-H1299, 72 h
WDR5-MYC (Homo sapiens) [3] = biological target: T1, WDR5-MYC (Homo sapiens); assay: Disruption of WDR5/5-FAM-labelled MYC (261 to 267 residues)(unknown origin) interaction at 50 uM incubated for 120 mins by FP assay relative to control; format: protein assay
How it was run: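 Single-point FP screen at 50 μM compound, signal read against DMSO control. Inhibition rate given as mean of n = 2.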

[4] = biological target: WD repeat-containing protein 5 (Homo sapiens) (UniProt P61964); assay: Binding affinity to WDR5 (unknown origin) assessed as increase in melting temperature by DSF assay relative to control
How it was run: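 Differential scanning fluorimetry on WDR5 protein, compounds against DMSO. Inflection-point temperature (Ti) monitored, shift given as ΔTi relative to DMSO group.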

WDR5-MYC (Homo sapiens) [5] = biological target: T1, WDR5-MYC (Homo sapiens); assay: Disruption of WDR5/5-FAM-labelled MYC (261 to 267 residues)(unknown origin) interaction assessed as fold increase in activity incubated for 0.5 to 6 hrs by FP assay relative to control; format: protein assay; details: time 0.5-6 hrs
How it was run: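 Fluorescence polarization with WDR5 and a reporter peptide probe from MYC MbIIIb residues E261–V267. Compounds and WDR5 were incubated for 30 to 360 min before reading. FP signal was recorded over varying compound concentrations and fitted to a hyperbolic function to give Ki. DMSO served as negative control, and free MYC peptide was the quality control.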

WDR5-MYC (Homo sapiens) [6] = biological target: T1, WDR5-MYC (Homo sapiens); assay: Disruption of WDR5/5-FAM-labelled MYC (261 to 267 residues)(unknown origin) interaction incubated for 6 hrs by FP assay relative to control; format: protein assay
How it was run: (§2)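 Time-course FP competition between WDR5 and MYC-derived probe (E261–V267). Compound titrated and read after incubation times from 30 to 360 min. Maximal inhibition (%) and potency taken at each time point from the inhibition curves.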

WDR5-MYC (Homo sapiens) [7] = biological target: T1, WDR5-MYC (Homo sapiens); assay: Disruption of WDR5/5-FAM-labelled MYC (261 to 267 residues)(unknown origin) interaction by FP assay; format: protein assay; details: time 0.5-6 hrs; how it was run: as §1
WDR5-MYC (Homo sapiens) [8] = biological target: T1, WDR5-MYC (Homo sapiens); assay: Disruption of WDR5/5-FAM-labelled MYC (261 to 267 residues)(unknown origin) interaction incubated for 0.5 hrs by FP assay relative to control; format: protein assay; how it was run: as §2

## COc1ccc(-c2nc(N)sc2SC#N)cc1
WDR5-MYC
  Ki: 2.9 µM

## N#CSc1sc(N)nc1-c1ccc(O)cc1
SUD4
  IC50: 1.43 µM
Ramos
  IC50: 1.06 µM
Raji
  IC50: 0.71 µM
WDR5-MYC (Homo sapiens) [1]
  Activity: Dose-Dependent Effect
WDR5-MYC
  Ki: 2.4 µM
[2]
  ΔTm: -2.7 °C
HL-60
  IC50: 3.03 µM
NCI-H1299
  IC50: 3.7 µM

## Nc1nc(-c2ccc(Cl)cc2)cs1
WDR5-MYC (Homo sapiens) [3]
  inhibition: 0.9%

## N#CSc1cnc(N)s1
WDR5-MYC
  Ki: 6.1 µM

## CNC(=O)c1ccc(-c2nc(N)sc2SC#N)cc1
SUD4
  IC50: 2.2 µM
Ramos
  IC50: 1.51 µM
Raji
  IC50: 1.52 µM
WDR5-MYC (Homo sapiens) [1]
  Activity: Dose-Dependent Effect
WDR5-MYC
  Ki: 1 µM
[2]
  ΔTm: -5.8 °C
HL-60
  IC50: 5.32 µM
NCI-H1299
  IC50: 7.4 µM

## COc1ccc(Br)cc1S(=O)(=O)Nc1cc(Cl)ccc1O
WDR5-MYC
  Ki: 16.3 µM
[4]
  ΔTm: 1.4 °C

## COC(=O)c1ccc(-c2nc(N)sc2SC#N)cc1
WDR5-MYC
  Ki: 1.7 µM

## C[S+]([O-])c1sc(N)nc1-c1ccc(Cl)cc1 (stereo unspecified)
WDR5-MYC (Homo sapiens) [3]
  inhibition: 0.4%

## Cc1ccc(-c2nc(N)sc2SC#N)cc1
WDR5-MYC
  Ki: 3 µM

## Cc1ccc(S(=O)(=O)Nc2nc(-c3ccc(Cl)cc3)c(SC#N)s2)cc1
WDR5-MYC
  Ki: 54.5 µM

## Nc1nc(-c2ccc(Cl)cc2)c(Br)s1
WDR5-MYC (Homo sapiens) [3]
  inhibition: -5%

## N#CSc1sc(N)nc1-c1ccccc1Cl
WDR5-MYC
  Ki: 2.6 µM

## N#CSc1sc(N)nc1-c1cccc([N+](=O)[O-])c1
WDR5-MYC
  Ki: 4.1 µM

## N#Cc1sc(N)nc1-c1ccc(Cl)cc1
WDR5-MYC (Homo sapiens) [3]
  inhibition: 1.1%

## CS(=O)(=O)c1sc(N)nc1-c1ccc(Cl)cc1
WDR5-MYC (Homo sapiens) [3]
  inhibition: -10%

## N#CSc1sc(N)nc1-c1ccc(Br)cc1
WDR5-MYC
  Ki: 0.9 µM

## N#CSc1sc(N)nc1-c1ccc(C(F)(F)F)cc1
WDR5-MYC
  Ki: 1.5 µM

## N#CSc1sc(N)nc1-c1cccc(Br)c1
WDR5-MYC
  Ki: 2.6 µM

## CC(C)C(=O)Nc1nc(-c2ccc(Cl)cc2)c(SC#N)s1
WDR5-MYC
  Ki: 1.6 µM

## N#CSc1sc(N)nc1-c1ccc(F)cc1
WDR5-MYC
  Ki: 3.2 µM

## N#CSc1sc(N)nc1-c1ccccc1Br
WDR5-MYC
  Ki: 3 µM

## N#CSc1sc(N)nc1-c1ccc(Cl)cc1
WDR5-MYC (Homo sapiens) [5]
  fold change (FC): 1.5
WDR5-MYC (Homo sapiens) [6]
  Activity: 51.2%
WDR5-MYC (Homo sapiens) [7]
  Activity: Dose-Dependent Effect
WDR5-MYC
  Ki: 1.3 µM
[2]
  ΔTm: -2.7 °C
WDR5-MYC (Homo sapiens) [8]
  Activity: 33.2%

## CCOc1ccc(-c2nc(N)sc2SC#N)cc1Br
WDR5-MYC
  Ki: 6.3 µM

## CNc1nc(-c2ccc(Cl)cc2)c(SC#N)s1
WDR5-MYC
  Ki: 1.2 µM

## N#CSc1sc(NC(=O)c2ccc(Cl)cc2)nc1-c1ccc(Cl)cc1
WDR5-MYC
  Ki: > 50 µM

## N#CSc1sc(Nc2ccccn2)nc1-c1ccc(Cl)cc1
WDR5-MYC
  Ki: > 50 µM
